The record followed here is ChEMBL document CHEMBL1165971, “Structures and antimicrobial activities of pyridoacridine alkaloids isolated from different chromotypes of the ascidian Cystodytes dellechiajei” (2010).

Values after ≈ are worked out from the molar mass of the structure shown.

For assay [1], the system named is Escherichia coli. Description: Antibacterial activity against Escherichia coli after 24 hrs by liquid growth inhibition assay. The format is functional. An outline of the steps:
(§1)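 Liquid growth inhibition (NCCLS-based broth method). Compounds dissolved in DMSO and liquid medium, incubated with bacteria at 2 × 10^8 cells/mL in PB medium (Bacto-tryptone 1%, NaCl 0.5%, pH 7.5), 35 °C, 24 h, constant agitation. Triplicate wells. Growth read as absorbance at 620 nm; MIC taken as lowest concentration inhibiting growth.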

Assay [2] concerns Micrococcus luteus. The experiment in a line: Antibacterial activity against Micrococcus luteus after 24 hrs by liquid growth inhibition assay. It counts as functional. An outline of the steps:
as §1

On to `NCCc1c2c(c3nccc4c3c1Nc1ccccc1-4)NC(=O)CS2`, for which the MIC amounted to 1.1 µM (≈ 0.383 µg/mL) in assay [1] and 4.5 µM (≈ 1.57 µg/mL) in assay [2].
With `O=C1c2c(O)ccnc2-c2nccc3c2c1nc1ccccc13`, the MIC in assay [1] came to 2.6 µM (≈ 0.778 µg/mL); in assay [2], 10.5 µM (≈ 3.14 µg/mL).
For `NCCc1c2c3c(ccnc3c3ncsc13)-c1ccccc1N2` the same measures were 2.5 µM (≈ 0.796 µg/mL) and 2.5 µM (≈ 0.796 µg/mL).
Take `O=C1c2cccnc2-c2nccc3c2c1nc1ccccc13` [ASCIDIDEMIN]: the MIC was 0.2 µM (≈ 0.0567 µg/mL) in assay [1] and 0.3 µM (≈ 0.085 µg/mL) in assay [2].
For `N=C1C2=C(NCCC2=O)c2nccc3c2c1nc1ccccc13` [CYSTODIMINE A] the same measures were 1.2 µM (≈ 0.36 µg/mL) and 2.4 µM (≈ 0.721 µg/mL).
`N=C1C2=C(NCCC2=O)c2nccc3c2c1nc1ccc(O)cc13` [CYSTODIMINE B]: the MIC is 2.6 µM (≈ 0.822 µg/mL) in assay [1] and 10.5 µM (≈ 3.32 µg/mL) in assay [2].
For `CC(=O)NCCc1c2c3c(ccnc3c3ncsc13)-c1ccccc1N2` [KUANONIAMINE D] the same measures were 2.2 µM (≈ 0.793 µg/mL) and 17.4 µM (≈ 6.27 µg/mL).
Taken in the same sequence, the figures for `CC(=O)NCCc1c2c(c3nccc4c3c1Nc1ccccc1-4)NC(=O)CS2` [SHERMILAMINE B] were 2 µM (≈ 0.781 µg/mL) and 8 µM (≈ 3.12 µg/mL).
Regarding GENTAMICIN, the minimum inhibitory concentration (MIC) in assay [1] was 0.08 µM; in assay [2] it was 0.02 µM.

In general, MIC refers to the smallest concentration in the dilution series that meets the test's criterion for growth inhibition. The low end stands for a more susceptible organism, the high end for a less susceptible organism.
